# Laboratory results published in ChEMBL document CHEMBL1154927, “Photooxidation and Phototoxicity of pi-extended squaraines” (J Med Chem, 2010).
# The source made the active and inactive calls. The calls are words filed in the database; no cut-off is given here.
# Assays:
# HeLa [1] = test: Cellular uptake in human HeLa cells assessed as localization to cytoplasm at 8 uM after 4 hrs by confocal laser microscopy; type: ADME, cell-based
# In short: (§1)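 HeLa cells seeded (2 × 10^5) on coverslips, treated 24 h later with squaraine for 3 h (figure legend states 4 h), then irradiated with a metal halogen white lamp at 15 J/cm2. Cells were fixed with PFA, permeabilized with Triton X-100 (0.1% in PBS) and nuclei stained with Hoechst. Localization was imaged by confocal laser microscopy.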
# HeLa [2] = test: Photocytotoxicity against human HeLa cells assessed as cell growth arrest at 9.6 uM for 3 hrs followed by 15 J/mc2 irradiation measured 72 hrs after irradiation by resazurin proliferation assay; type: functional, cell-based
# In short: (§2)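 HeLa cells were given squaraine, irradiated with light (15 J/cm2), and followed for up to 72 h after light treatment for proliferation. Controls were cells treated only with light.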
# MCF7 [3] = test: Photocytotoxicity against human MCF7 cells assessed as induction of lipid peroxidation-mediated malondialdehyde production at 1.8 uM for 3 hrs followed by 15 J/mc2 irradiation by TBARS assay relative to untreated control; type: functional, cell-based
# HeLa [4] = test: Photocytotoxicity against human HeLa cells assessed as apoptotic cells at 9.6 uM for 3 hrs followed by 15 J/mc2 irradiation by annexin V/propidium iodide staining-based FACS flow cytometry (Rvb=1.3%); type: functional
# HeLa [5] = test: Photocytotoxicity against human HeLa cells assessed as necrotic cells at 9.6 uM for 3 hrs followed by 15 J/mc2 measured 72 hrs irradiation by propidium iodide staining; type: functional, cell-based
# In short: (§3)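 HeLa cells (2.5 × 10^5, six-well) were treated with squaraine the next day and photoactivated. The medium was then replaced with fresh medium containing Hoechst and PI (both 2 μg/mL). Living cells were time-lapse imaged at 37 °C, 5% CO2 over 72 h, with necrotic (PI-red, swollen) and apoptotic (shrinkage, blebbing, apoptotic bodies) morphology scored. Controls had no squaraine.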
# HeLa [6] = test: Photocytotoxicity against human HeLa cells assessed as necrotic cells at 9.6 uM for 3 hrs followed by 15 J/mc2 irradiation by annexin V/propidium iodide staining-based FACS flow cytometry (Rvb=1.0%); type: functional
# HeLa [7] = test: Induction of apoptosis in human HeLa cells assessed as apoptotic bodies at 9.6 uM for 3 hrs followed by 15 J/mc2 measured 72 hrs irradiation by propidium iodide staining; type: functional, cell-based; in short: as §3
# MCF7 [8] = test: Photocytotoxicity against human MCF7 cells assessed as induction of lipid peroxidation-mediated malondialdehyde production at 9.6 uM for 3 hrs followed by 15 J/mc2 irradiation by TBARS assay relative to untreated control; type: functional, cell-based
# HeLa [9] = test: Cellular uptake in human HeLa cells assessed as localization to nucleus at 8 uM after 4 hrs by confocal laser microscopy; type: ADME, cell-based; in short: as §1
# HeLa [10] = test: Photocytotoxicity against human HeLa cells assessed as induction of lipid peroxidation-mediated malondialdehyde production at 9.6 uM for 3 hrs followed by 15 J/mc2 irradiation by TBARS assay relative to untreated control; type: functional
# HeLa [11] = test: Induction of apoptosis in human HeLa cells assessed as caspase 3/7 activation at 9.6 uM for 3 hrs followed by 15 J/mc2; type: functional, cell-based
# In short: (§4)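 HeLa cells (5000/well) were incubated 3 h with squaraine and irradiated at 15 J/cm2. Caspase-3/7 activity was measured 2.5, 16 and 22 h after light using a homogeneous fluorogenic reagent (substrate 1:100 in buffer, 1:1 with sample), with ex 485/em 530 nm. Values are means ± SDs of at least two independent experiments.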
# HeLa [12] = test: Photocytotoxicity against human HeLa cells treated for 3 hrs followed by 15 J/mc2 irradiation measured 24 hrs after irradiation by resazurin proliferation assay; type: functional
# In short: (§5)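 Cells were seeded to reach plateau growth: HeLa and B78-H1 at 5000, HepG2 and MCF-7 at 7000 cells/well. They were incubated 3 h with increasing squaraine concentrations (DMSO stock, final DMSO <0.2%, DMSO-matched control), then irradiated 30 min with a metal halogen lamp (15 J/cm2). Resazurin proliferation was read 24 h later as % of untreated fluorescence. IC50 was estimated from dose-response plots; means ± SDs of three independent experiments.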
# MCF7 [13] = test: Photocytotoxicity against human MCF7 cells treated for 3 hrs followed by 15 J/mc2 irradiation measured 24 hrs after irradiation by resazurin proliferation assay; type: functional; in short: as §5
# HeLa [14] = test: Cytotoxicity against human HeLa cells under dark condition at 5 uM after 24 hrs by resazurin proliferation assay; type: cell-based
# In short: (§6)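 Cells were seeded to reach plateau growth: HeLa and B78-H1 at 5000, HepG2 and MCF-7 at 7000 cells/well. They were exposed to increasing squaraine concentrations in the dark, with compound from DMSO diluted in medium (final DMSO <0.2%). Viability was measured by resazurin fluorescence as RFU treated/RFU untreated × 100. Values are means ± SDs of three independent experiments.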
# HeLa [15] = test: Cytotoxicity against human HeLa cells under dark condition after 24 hrs by resazurin proliferation assay; type: cell-based; in short: as §6
# MCF7 [16] = test: Cytotoxicity against human MCF7 cells under dark condition at 5 uM after 24 hrs by resazurin proliferation assay; type: cell-based; settings: mcf7, 24 h; in short: as §6
# HeLa [17] = test: Photocytotoxicity against human HeLa cells assessed as induction of lipid peroxidation-mediated malondialdehyde production at 1.8 uM for 3 hrs followed by 15 J/mc2 irradiation by TBARS assay relative to untreated control; type: functional
# HeLa [18] = test: Photocytotoxicity against human HeLa cells assessed as apoptotic cells at 1.5 uM for 3 hrs followed by 15 J/mc2 irradiation by annexin V/propidium iodide staining-based FACS flow cytometry (Rvb=1.3%); type: functional
# HeLa [19] = test: Induction of apoptosis in human HeLa cells assessed as caspase 3/7 activation at 1.5 uM for 3 hrs followed by 15 J/mc2; type: functional, cell-based; in short: as §4
# HeLa [20] = test: Cellular uptake in human HeLa cells assessed as localization to cytoplasm at 1 uM after 4 hrs by confocal laser microscopy; type: ADME, cell-based; in short: as §1
# HeLa [21] = test: Induction of apoptosis in human HeLa cells assessed as apoptotic bodies at 1.5 uM for 3 hrs followed by 15 J/mc2 measured 72 hrs irradiation by propidium iodide staining; type: functional, cell-based; in short: as §3
# MCF7 [22] = test: Cytotoxicity against human MCF7 cells under dark condition after 24 hrs by resazurin proliferation assay; type: cell-based; settings: mcf7, 24 h; in short: as §6
# HepG2 [23] = test: Cytotoxicity against human HepG2 cells under dark condition after 24 hrs by resazurin proliferation assay; type: cell-based; settings: hepg2, 24 h; in short: as §6
# Mus musculus [24] = test: Toxicity in C57BL/6 mouse bearing mouse B78H1 cells assessed as mortality at 3 umol/kg, iv measured after 1 week; type: organism-based; settings: in vivo, 168 h
# In short: (§7)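 Squaraine given to mice at 3 μmol/kg (the dose used for PDT experiments), formulated in small unilamellar dioleoylphosphatidylcholine liposomes and injected.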
# HepG2 [25] = test: Cytotoxicity against human HepG2 cells under dark condition at 5 uM after 24 hrs by resazurin proliferation assay; type: cell-based; settings: hepg2, 24 h; in short: as §6
# HeLa [26] = test: Photocytotoxicity against human HeLa cells assessed as cell growth arrest at 1.5 uM for 3 hrs followed by 15 J/mc2 irradiation measured 72 hrs after irradiation by resazurin proliferation assay; type: functional, cell-based; in short: as §2
# HeLa [27] = test: Photocytotoxicity against human HeLa cells assessed as necrotic cells at 1.5 uM for 3 hrs followed by 15 J/mc2 irradiation by annexin V/propidium iodide staining-based FACS flow cytometry (Rvb=1.0%); type: functional
# [28] = Photocytotoxicity against mouse B78H1 cells treated for 3 hrs followed by 15 J/mc2 irradiation measured 24 hrs after irradiation by resazurin proliferation assay; type: functional; in short: as §5
# [29] = Cytotoxicity against mouse B78H1 cells under dark condition at 5 uM after 24 hrs by resazurin proliferation assay; type: cell-based; settings: b78h1, 24 h; in short: as §6
# HUVEC = test: Cytotoxicity against HUVEC cells under dark condition after 24 hrs by resazurin proliferation assay; type: cell-based; settings: human
# HeLa [30] = test: Cellular uptake in human HeLa cells assessed as localization to nucleus at 1 uM after 4 hrs by confocal laser microscopy; type: ADME, cell-based; in short: as §1
# HepG2 [31] = test: Photocytotoxicity against human HepG2 cells treated for 3 hrs followed by 15 J/mc2 irradiation measured 24 hrs after irradiation by resazurin proliferation assay; type: functional; in short: as §5
# [32] = Cytotoxicity against mouse B78H1 cells under dark condition after 24 hrs by resazurin proliferation assay; type: cell-based; settings: b78h1, 24 h; in short: as §6
# HeLa [33] = test: Photocytotoxicity against human HeLa cells assessed as necrotic cells at 1.5 uM for 3 hrs followed by 15 J/mc2 measured 72 hrs irradiation by propidium iodide staining; type: functional, cell-based; in short: as §3
# Mus musculus [34] = test: Toxicity in C57BL/6 mouse bearing mouse B78H1 cells assessed as behavioral changes at 3 umol/kg, iv measured for 1 week; type: organism-based; settings: in vivo, 168 h; in short: as §7
smiles,measurement,setting,value
CCCCCC[n+]1c(/C=C2\C(=O)C(c3ccc(-c4ccc(-c5ccc(C6=C([O-])/C(=C\c7sc8ccccc8[n+]7CCCCCC)C6=O)s5)s4)s3)=C2[O-])sc2ccccc21,Drug uptake,HeLa [1],Active
same,Activity,HeLa [2],Active
same,Activity,MCF7 [3],Active
same,Activity,HeLa [4],8.8%
same,Activity,HeLa [5],Active
same,Activity,HeLa [6],25.9%
same,Activity,HeLa [7],Active
same,Activity,MCF7 [8],Active
same,Drug uptake,HeLa [9],Not Active
same,fold change (FC),HeLa [10],4
same,Activity,HeLa [11],Active
CCCCCCN1/C(=C/C2=C([O-])C(=C\c3sc4ccccc4[n+]3CCCCCC)/C2=O)Sc2ccccc21,Activity,HeLa [12],80%
same,Activity,MCF7 [13],80%
same,Activity,HeLa [14],Toxic
same,Activity,HeLa [15],Non-toxic
same,Activity,MCF7 [16],Toxic
same,fold change (FC),HeLa [17],4
same,Activity,HeLa [18],3.9%
same,Activity,HeLa [19],Active
same,Drug uptake,HeLa [20],Active
same,Activity,HeLa [21],Active
same,Activity,MCF7 [22],Non-toxic
same,Activity,HepG2 [23],Non-toxic
same,Activity,Mus musculus [24],Non-toxic
same,Activity,HepG2 [25],Toxic
same,Activity,HeLa [26],Active
same,Activity,MCF7 [3],Active
same,Activity,HeLa [27],9.5%
same,Activity,[28],80%
same,Activity,[29],Toxic
same,Activity,HUVEC,Non-toxic
same,Activity,MCF7 [8],Active
same,Drug uptake,HeLa [30],Not Active
same,Activity,HepG2 [31],80%
same,Activity,[32],Non-toxic
same,Activity,HeLa [33],Active
same,Activity,Mus musculus [34],Non-toxic
